In publication PMC3409840 (ACS medicinal chemistry letters, 2012):

Legend:
p65 [1] = test: Western blot of p65 in nuclear lysate of NF-κB-induced CCRF-CEM cells; assay type: cell-based, human
Method in brief: (§1)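 Cells were dosed with test compound at 100 μM or 25 μM, or with DMSO vehicle, and the NF-κB pathway was then induced with TNF-α. Controls were noninduced and TNF-α-induced cells, both given vehicle.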

IL-8 = test: Secreted IL-8 protein by ELISA in TNF-α-induced DU-145 cells; assay type: cell-based, human
Method in brief: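 DU-145 cells dosed with DMSO vehicle or test compound (100 μM and 33 μM), followed by TNF-α induction of the NF-κB pathway. Non-induced and induced vehicle controls were included. Secreted IL-8 protein in the cell medium was quantified by ELISA.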

DU-145 = test: Cellular cytotoxicity by Alamar Blue staining, DU-145; assay type: cell-based, human; conditions: for IC50 against DU-145 relative to reported IC50 of cryptocaryone: fold higher than cryptocaryone
p65 [2] = test: Western blot of p65 in nuclear lysate of NF-κB-induced DU-145 cells; assay type: cell-based, human
Method in brief: as §1

[3] = NMR-based thiol reactivity assay with cysteamine; conditions: two molar equivalents of cysteamine, DMSO-d6/D2O PBS, 1H NMR
NF-κB = NF-κB luciferase reporter assay in A549 cells induced with TNF-α; assay type: cell-based, human
Method in brief: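 A549 lung cancer cells carrying a stably transfected luciferase reporter behind six consensus NF-κB binding-site repeats. Cells induced with TNF-α and treated with test compound at 100, 50 and 10 μM (preliminary screen at 50 μM). Non-induced and TNF-α-induced wells serve as controls. Read-out is luciferase signal. Cell viability was checked in parallel under identical conditions.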

IL-8 mRNA = test: Semi-quantitative RT-PCR of IL-8 mRNA in TNF-α-induced DU-145 cells; assay type: cell-based, human; conditions: 33 µM, lowest concentration tested
Method in brief: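 DU-145 cells given DMSO vehicle or test compound (100 μM and 33 μM), then induced with TNF-α, alongside non-induced and induced controls. IL-8 mRNA was assessed by semiquantitative (traditional) RT-PCR, with GAPDH mRNA amplified as the reference transcript.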

Vero = test: Cellular cytotoxicity by Alamar Blue staining, Vero; assay type: cell-based, African green monkey; conditions: mean ± SD
CCRF-CEM = test: Cellular cytotoxicity by Alamar Blue staining, CCRF-CEM; assay type: cell-based, human; conditions: 48-hr cytotoxicity assay, mean ± SD
RWPE-1 = test: Cellular cytotoxicity by Alamar Blue staining, RWPE-1; assay type: cell-based, human; conditions: mean ± SD
[4] = Solubility under the NF-κB reporter assay conditions; assay type: physicochemical; conditions: 50 µM screen
IκBα = conditions: 16 µM; cited from earlier work

CC(=O)O/C(=C1\CO[C@]2(C)C=CC(=O)C[C@H]12)c1ccccc1 (racemic) [Compound 10]
inhibition of nuclear translocation of p65 (p65 [1]; 25 µM): Partial inhibition of p65 nuclear translocation
inhibition of nuclear translocation of p65 (p65 [1]; 100 µM): completely inhibited nuclear translocation of p65
secreted IL-8 levels (IL-8; 33 µM): 3,480 pg/mL
IC50 against DU-145 relative to reported IC50 of cryptocaryone (DU-145): approximately 15 fold
inhibition of nuclear translocation of p65 (p65 [2]; 25 µM): Partial inhibition of p65 nuclear translocation
inhibition of nuclear translocation of p65 (p65 [2]; 100 µM): completely inhibited nuclear translocation of p65
time to disappearance of vinyl proton doublets after cysteamine addition [3]: ≤ 5 min

CC(=O)O/C(C)=C1\CO[C@]2(c3ccccc3)C=CC(=O)C[C@H]12 (racemic) [Compound 11]
inhibition of nuclear translocation of p65 (p65 [1]; 25 µM): Partial inhibition of p65 nuclear translocation
inhibition of nuclear translocation of p65 (p65 [1]; 100 µM): completely inhibited nuclear translocation of p65
secreted IL-8 levels (IL-8; 33 µM): 2,970 pg/mL
effect on IL-8 protein levels (in words) (IL-8; highest concentration tested (100 µM)): depleted IL-8 protein levels to nearly undetectable levels
IC50 against DU-145 relative to reported IC50 of cryptocaryone (DU-145): approximately 15 fold
inhibition of nuclear translocation of p65 (p65 [2]; 25 µM): Partial inhibition of p65 nuclear translocation
inhibition of nuclear translocation of p65 (p65 [2]; 100 µM): completely inhibited nuclear translocation of p65
enhancement in potency compared with racemic 11 (NF-κB; 50 µM): 2 fold
IL-8 mRNA production (in words) (IL-8 mRNA): visibly lower levels than that of 10

CC(=O)O/C(=C1\CO[C@]2(C)CCC(=O)C[C@H]12)c1ccccc1 (racemic) [Compound 12]
IC50 Vero (Vero): no appreciable toxicity
IC50 CCRF-CEM (CCRF-CEM): no appreciable toxicity
secreted IL-8 levels (IL-8; 100 µM): 4,900 pg/mL
IC50 DU-145 (DU-145; 48-hr cytotoxicity assay, Alamar Blue, mean ± SD): no appreciable toxicity
decrease in potency compared to 11 (NF-κB; 100 µM): ~ 4 fold
reduction of NF-κB activity (NF-κB; 100 µM, highest concentration tested): 24%
IC50 RWPE-1 (RWPE-1): no appreciable toxicity

CO[C@@]12C=C(Br)C(=O)C[C@@H]1/C(=C(/OC(C)=O)c1ccccc1)CC2 (racemic) [Compound 4]
solubility under the assay conditions [4]: poorly soluble under the assay conditions

O=C1C[C@@H]2/C(=C(O)\C=C\c3ccccc3)C(=O)C=C[C@@H]2O1 [cryptocaryone]
inhibition of IκBα degradation (in words) (IκBα): inhibit the degradation of IκBα
